According to ChEMBL document CHEMBL2029317, “(Z)-2-(2-bromophenyl)-3-{[4-(1-methyl-piperazine)amino]phenyl}acrylonitrile (DG172): an orally bioavailable PPARβ/δ-selective ligand with inverse agonistic properties” (J Med Chem, 2012):
Active and inactive are the calls of the source. No cut-off for these calls is given here.

The molecules below were run against T1, Peroxisome proliferator-activated receptor delta (Mus musculus) (UniProt P35396) (assay: Displacement of fluormone Pan-PPAR Green from mouse recombinant GST-tagged PPARbeta/delta LBD at 1 uM after 60 mins by TR-FRET assay).
T1 sequence (whole entry): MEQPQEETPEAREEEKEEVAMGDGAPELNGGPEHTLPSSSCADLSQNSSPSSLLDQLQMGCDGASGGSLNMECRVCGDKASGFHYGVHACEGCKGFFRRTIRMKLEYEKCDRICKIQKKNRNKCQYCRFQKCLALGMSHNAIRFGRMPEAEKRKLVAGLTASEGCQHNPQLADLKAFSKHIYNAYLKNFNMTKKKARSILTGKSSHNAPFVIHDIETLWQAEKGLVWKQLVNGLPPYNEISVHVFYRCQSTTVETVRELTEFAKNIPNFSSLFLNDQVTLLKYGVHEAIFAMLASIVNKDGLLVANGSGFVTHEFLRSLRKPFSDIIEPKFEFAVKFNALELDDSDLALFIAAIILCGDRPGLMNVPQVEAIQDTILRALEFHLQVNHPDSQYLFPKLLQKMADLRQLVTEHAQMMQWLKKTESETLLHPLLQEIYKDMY
Summary of the method: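 Competitive binding by LanthaScreen TR-FRET: recombinant GST-PPARβ/δ LBD, detected through a terbium-labelled anti-GST antibody, was incubated with Fluormone Pan-PPAR Green. Compound was tested at 1 μM. Read-out is the 520 nm/495 nm emission ratio after terbium excitation, as averages of triplicates ± SD.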

| SMILES | Activity |
| --- | --- |
| CN(C)c1ccc(/C=C(\C#N)c2ccc([N+](=O)[O-])cc2)cc1 | Active |
| CN(C)c1ccc(/C=C/c2ccccc2)cc1 | inactive |
| CN(C)c1ccc(/C=C(\C#N)c2cccc(Cl)c2)cc1 | Active |
| CN(C)c1ccc(/C=C(\C#N)c2ccc(Cl)cc2)cc1 | Active |
| N#C/C(=C\c1ccc(N2CCCCCC2)cc1)c1ccccc1 | Active |
| N#C/C(=C\c1ccc(Nc2ccccc2)cc1)c1ccccc1 | Active |
| CN(C)c1ccc(/C=C(\C#N)c2ccccc2C#N)cc1 | Active |
| N#C/C(=C\c1ccc(NC2CCCCC2)cc1)c1ccccc1 | Active |
| CN(C)c1ccc(/C=C(\C#N)c2ccccc2Br)cc1 | Active |
| N#C/C(=C\c1ccccc1)c1ccccc1 | Active |
| CN(C)c1ccc(/C=C(\C#N)c2ccccc2I)cc1 | Active |
| COc1ccc(/C=C(\C#N)c2ccccc2)cc1 | Active |
| CN1CCN(c2ccc(/C=C(\C#N)c3ccccc3)cc2)CC1 | Active |
| N#C/C(=C\c1cccc(Br)c1)c1ccccc1 | Active |
| CN(C)c1ccc(/C=C(\C#N)c2ccccc2[N+](=O)[O-])cc1 | Active |
| CN(C)c1ccc(C(C#N)=Cc2ccccc2)cc1 | inactive |
| CN(C)c1ccc(CC(C#N)c2ccccc2)cc1 (racemic) | inactive |

| SMILES | Activity |
| --- | --- |
| N#C/C(=C\c1ccc(Br)cc1)c1ccccc1 | Active |
| N#C/C(=C\c1ccc(N2CCCC2)cc1)c1ccccc1 | Active |
| N#C/C(=C\c1ccc(C(F)(F)F)cc1)c1ccccc1 | Active |
| N#C/C(=C\c1ccc(N)cc1)c1ccccc1 | Active |
| N#C/C(=C\c1ccccc1Br)c1ccccc1 | Active |
| COc1ccccc1/C(C#N)=C/c1ccc(N(C)C)cc1 | Active |
| N#C/C(=C\c1ccc(N2CCCCC2)cc1)c1ccccc1 | Active |
| CN(C)Cc1ccc(/C=C(\C#N)c2ccccc2)cc1 | Active |
| N#C/C(=C\c1ccc(Cl)cc1)c1ccccc1 | Active |
| CN(C)c1ccc(/C=C/C=C(\C#N)c2ccccc2)cc1 | inactive |
| CN(C)c1ccc(/C=C(\C#N)c2ccccc2C(F)(F)F)cc1 | Active |
| CC1CCN(c2ccc(/C=C(\C#N)c3ccccc3)cc2)CC1 | Active |
| CN(C)c1ccc(/C=C(\C#N)c2ccc(F)cc2)cc1 | Active |
| N#C/C(=C\c1ccc(N2CCNCC2)cc1)c1ccccc1 | Active |
| CN(C)c1ccc(/C=C(\C#N)c2ccccc2F)cc1 | Active |
| COc1ccc(/C(C#N)=C/c2ccc(N(C)C)cc2)cc1 | Active |
| N#C/C(=C\c1ccc(N2CCOCC2)cc1)c1ccccc1 | Active |

Each molecule was assayed against T1, Peroxisome proliferator-activated receptor delta (Mus musculus) (assay: Antagonist activity at PPARbeta/delta in mouse NIH3T3 cells coexpressing LexA assessed as decrease in L165,041-induced transcriptional activation at 1 uM after 48 hrs by luciferase reporter gene assay relative to control).
Format: functional, cell-based
Summary of the method: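 NIH3T3 cells were transfected with LexA-PPARα, -PPARβ/δ or -PPARγ fusion plasmids plus the 7L-TATAi luciferase reporter. From 4 h post-transfection, cells received inhibitory ligand (1 μM) for 48 h. Agonists followed: GW7647 300 nM (PPARα), L165,041 1 μM (PPARβ/δ) or GW1929 300 nM (PPARγ), or agonist solvent. Induction is luciferase activity with agonist relative to solvent; triplicates with t test.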

| SMILES | Activity |
| --- | --- |
| N#C/C(=C\c1ccc(N2CCCCC2)cc1)c1ccccc1 | Active |

What follows are molecules tested against T2, Peroxisome proliferator-activated receptor delta (Mus musculus, UniProt P35396) (assay: Inverse agonist activity at PPARbeta/delta in mouse C2C12 cells assessed as inhibition of Angptl4 expression after 24 hrs by RT-qPCR analysis).
T2 sequence (P35396 whole entry): T1 sequence (whole entry)
Format: functional, cell-based

| SMILES | IC50 |
| --- | --- |
| CN(C)c1ccc(/C=C(\C#N)c2ccccc2)cc1 | > 0.5 µM |
